Data on 97 variants can be found in the RNAGym collection of RNA variant scans (doi:10.1002/anie.201605470).

B1: Osa-1-4 twister ribozyme (parent)
chain: CCGCCUAACACUGCCAAUGCCGGUCCCAAGCCCGGAUAAAAGUGGAGGGGGCGG

The variants in the data set derive from B1. Description: self-cleavage, relative activity (ratio to wild type); higher = more cleavage; co-transcriptional. The procedure, abridged:
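The 48 positions downstream of the cleavage site in a 54-nucleotide Oryza sativa twister ribozyme template were synthesised at 97 % wild-type base and 1 % of each other base. The template was transcribed in vitro at 37 °C for 2 h, with self-cleavage allowed during transcription. Reads with or without upstream sequence after deep sequencing marked cleavage status, and relative activity is fraction cleaved normalised to wild type.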
For CCGCCUAACUCUGCCAAUGCCGGUCCCACGCCCGGAUAAAAGUGGAGGGGGCGG, the self-cleavage was found to be 0.01.
The value for CCGCCUAACUCUGCCAAUGCCGGUCCCAUGCCCGGAUAAAAGUGGAGGGGGCGG was 0.03.
The value for CCGCCUAACUCUGCCAAUGCCGGUCCCAGGCCCGGAUAAAAGUGGAGGGGGCGG was 0.03.
For CCGCCUAACUCUGCCAAUGCUGGUCCCAAGCCCGGAUAAAAGUGGAGGGGGCGG, the self-cleavage came to 0.07.
The value for CCGCCUAACUCUGCCAAUGCAGGUCCCAAGCCCGGAUAAAAGUGGAGGGGGCGG was 0.03; that for CCGCCUAACUCUGCCAAUGCGGGUCCCAAGCCCGGAUAAAAGUGGAGGGGGCGG was 0.02.
Take CCGCCUAACUCUGCCCAUGCCGGUCCCAAGCCCGGAUAAAAGUGGAGGGGGCGG: the self-cleavage was found to be 0.03.
The value for CCGCCUAACUCUGCCGAUGCCGGUCCCAAGCCCGGAUAAAAGUGGAGGGGGCGG was 0.06; that for CCGCCUAACUCUGCCUAUGCCGGUCCCAAGCCCGGAUAAAAGUGGAGGGGGCGG was 0.06; that for CCGCCUAACUCUGCCAAUGCCGGUCCCAAGCCCGGAUAAAAGUGGUGGGGGCGG was 0.03.
Take CCGCCUAACUCUGCCAAUGCCGGUCCCAAGCCCGGAUAAAAGUGGCGGGGGCGG: the self-cleavage amounted to 0.02.
Then CCGCCUAACUCUGCCAAUGCCGGUCCCAAGCCCGGAUAAAAGUGGGGGGGGCGG, with 0.
Then CCGCCUAACUCUGCCAAUGCCGGUCCCAAGCCCGGAUUAAAGUGGAGGGGGCGG, with 0.05; and CCGCCUAACUCUGCCAAUGCCGGUCCCAAGCCCGGAUCAAAGUGGAGGGGGCGG, with 0.06; and CCGCCUAACUCUGCCAAUGCCGGUCCCAAGCCCGGAUGAAAGUGGAGGGGGCGG, with 0.07.
The value for CCGCCUAACUCUGCCAAUGCCGGUCCCAAGCCCGGAUAUAAGUGGAGGGGGCGG was 0.12.
CCGCCUAACUCUGCCAAUGCCGGUCCCAAGCCCGGAUACAAGUGGAGGGGGCGG: the self-cleavage stood at 0.04.
The value for CCGCCUAACUCUGCCAAUGCCGGUCCCAAGCCCGGAUAGAAGUGGAGGGGGCGG was 0.08; that for CCGCCUAACGCUGCCAAAGCCGGUCCCAAGCCCGGAUAAAAGUGGAGGGGGCGG was 0.85.
Then CCGCCUAACGCUGCCAACGCCGGUCCCAAGCCCGGAUAAAAGUGGAGGGGGCGG, with 0.68; and CCGCCUAACGCUGCCAAGGCCGGUCCCAAGCCCGGAUAAAAGUGGAGGGGGCGG, with 0.66; and CCGCCUAACUUUGCCAAUGCCGGUCCCAAGCCCGGAUAAAAGUGGAGGGGGCGG, with 0.05.
Then CCGCCUAACUAUGCCAAUGCCGGUCCCAAGCCCGGAUAAAAGUGGAGGGGGCGG, with 0.04; and CCGCCUAACUGUGCCAAUGCCGGUCCCAAGCCCGGAUAAAAGUGGAGGGGGCGG, with 0.03.
On to CCGCCUAACUCUGCCAAUGCCGGUCCCUAGCCCGGAUAAAAGUGGAGGGGGCGG, for which the self-cleavage is 0.05.
The value for CCGCCUAACUCUGCCAAUGCCGGUCCCCAGCCCGGAUAAAAGUGGAGGGGGCGG was 0.03; that for CCGCCUAACUCUGCCAAUGCCGGUCCCGAGCCCGGAUAAAAGUGGAGGGGGCGG was 0.04.
The value for CCGCCUAAAUCUGCCAAUGCCGGUCCCAAGCCCGGAUAAAAGUGGAGGGGGCGG was 0.04.
Then CCGCCUAAGUCUGCCAAUGCCGGUCCCAAGCCCGGAUAAAAGUGGAGGGGGCGG, with 0.07; and CCGCCUAAUUCUGCCAAUGCCGGUCCCAAGCCCGGAUAAAAGUGGAGGGGGCGG, with 0.05.
With CCGCCUAACUCUGCCAAUGCCGGUCCCAAGCCCGGAUAAAAGUGGAGGGGGCGG, the self-cleavage was found to be 0.05.
In the case of CCGCCUAACUCUGCCAAUGCCGGUCCCAAGCCCGGAUAAUAGUGGAGGGGGCGG, the self-cleavage is 0.05.
Then CCGCCUAACUCUGCCAAUGCCGGUCCCAAGCCCGGAUAACAGUGGAGGGGGCGG, with 0.01; and CCGCCUAACUCUGCCAAUGCCGGUCCCAAGCCCGGAUAAGAGUGGAGGGGGCGG, with 0.05.
As to CCGCCUAGCUCUGCCAAUGCCGGUCCCAAGCCCGGAUAAAAGUGGAGGGGGCGG, the self-cleavage worked out at 0.05.
Then CCGCCUACCUCUGCCAAUGCCGGUCCCAAGCCCGGAUAAAAGUGGAGGGGGCGG, with 0.03; and CCGCCUAUCUCUGCCAAUGCCGGUCCCAAGCCCGGAUAAAAGUGGAGGGGGCGG, with 0.04; and CCGCCUAACGCUGCCAAUGCCGGUCCCAAGCCCGGAGAAAAGUGGAGGGGGCGG, with 0.87.
The value for CCGCCUAACGCUGCCAAUGCCGGUCCCAAGCCCGGAAAAAAGUGGAGGGGGCGG was 0.67; that for CCGCCUAACGCUGCCAAUGCCGGUCCCAAGCCCGGACAAAAGUGGAGGGGGCGG was 0.95.
Then CCGCCUAACGCUGCCAAUGCCGGGCCCAAGCCCGGAUAAAAGUGGAGGGGGCGG, with 0.04.
With CCGCCUAACGCUGCCAAUGCCGGCCCCAAGCCCGGAUAAAAGUGGAGGGGGCGG, the self-cleavage was 0.1.
Then CCGCCUAACGCUGCCAAUGCCGGACCCAAGCCCGGAUAAAAGUGGAGGGGGCGG, with 0.09; and CCGCCUAACGCUGCCAAUGCCGGUCCCAAGCCCGGAUAAAAGUGGAGGGGGCCG, with 0.07; and CCGCCUAACGCUGCCAAUGCCGGUCCCAAGCCCGGAUAAAAGUGGAGGGGGCUG, with 0.22.
Then CCGCCUAACGCUGCCAAUGCCGGUCCCAAGCCCGGAUAAAAGUGGAGGGGGCAG, with 0.41; and CCGCCUAACGCUGCCAAUGCCGGUCCCAAGCCCGGAUAAAAGUGGAGGCGGCGG, with 0.07.
Then CCGCCUAACGCUGCCAAUGCCGGUCCCAAGCCCGGAUAAAAGUGGAGGUGGCGG, with 0.09.
CCGCCUAACGCUGCCAAUGCCGGUCCCAAGCCCGGAUAAAAGUGGAGGAGGCGG: the self-cleavage is 0.07.
The value for CCGCCUAACGCUGCCAAUGCCGGUCCCAAGCCCGGAUAAAAGGGGAGGGGGCGG was 0.3.
For CCGCCUAACGCUGCCAAUGCCGGUCCCAAGCCCGGAUAAAAGCGGAGGGGGCGG, the self-cleavage came to 0.96.
As to CCGCCUAACGCUGCCAAUGCCGGUCCCAAGCCCGGAUAAAAGAGGAGGGGGCGG, the self-cleavage stood at 0.79.
The value for CCGCCUAACUCUGCCAAUGGCGGUCCCAAGCCCGGAUAAAAGUGGAGGGGGCGG was 0.03; that for CCGCCUAACUCUGCCAAUGUCGGUCCCAAGCCCGGAUAAAAGUGGAGGGGGCGG was 0.05; that for CCGCCUAACUCUGCCAAUGACGGUCCCAAGCCCGGAUAAAAGUGGAGGGGGCGG was 0.05.
Regarding CCGCCUAACUCUGCCAAUGCCGGUCCCAAGCCCGGUUAAAAGUGGAGGGGGCGG, the self-cleavage came to 0.04.
For CCGCCUAACUCUGCCAAUGCCGGUCCCAAGCCCGGGUAAAAGUGGAGGGGGCGG, the self-cleavage was 0.05.
The value for CCGCCUAACUCUGCCAAUGCCGGUCCCAAGCCCGGCUAAAAGUGGAGGGGGCGG was 0.03; that for CCGCCUAACUCUGCCAAUGCCGGUCCUAAGCCCGGAUAAAAGUGGAGGGGGCGG was 0.05.
The value for CCGCCUAACUCUGCCAAUGCCGGUCCGAAGCCCGGAUAAAAGUGGAGGGGGCGG was 0.04.
The value for CCGCCUAACUCUGCCAAUGCCGGUCCAAAGCCCGGAUAAAAGUGGAGGGGGCGG was 0.02; that for CCGCCUAACGCUGCCAAUGCCGGUCCCAAGCCCGGAUAAAAGUGGAGGGGGCGU was 0.89; that for CCGCCUAACGCUGCCAAUGCCGGUCCCAAGCCCGGAUAAAAGUGGAGGGGGCGC was 0.85.
For CCGCCUAACGCUGCCAAUGCCGGUCCCAAGCCCGGAUAAAAGUGGAGGGGGCGA, the self-cleavage worked out at 0.9.
Then CCGCCUAACGCAGCCAAUGCCGGUCCCAAGCCCGGAUAAAAGUGGAGGGGGCGG, with 0.21.
The value for CCGCCUAACGCGGCCAAUGCCGGUCCCAAGCCCGGAUAAAAGUGGAGGGGGCGG was 0.2; that for CCGCCUAACGCCGCCAAUGCCGGUCCCAAGCCCGGAUAAAAGUGGAGGGGGCGG was 0.12.
Then CCGCCUAACUCUGCCAAUGCCGGUACCAAGCCCGGAUAAAAGUGGAGGGGGCGG, with 0.03; and CCGCCUAACUCUGCCAAUGCCGGUGCCAAGCCCGGAUAAAAGUGGAGGGGGCGG, with 0.02; and CCGCCUAACUCUGCCAAUGCCGGUUCCAAGCCCGGAUAAAAGUGGAGGGGGCGG, with 0.05.
For CCGCCUAACGCUGCCAAUGCCGGUCCCAAGCCCGGAUAAAAGUGGAGGGUGCGG, the self-cleavage was 0.98.
The value for CCGCCUAACGCUGCCAAUGCCGGUCCCAAGCCCGGAUAAAAGUGGAGGGAGCGG was 0.49.
Then CCGCCUAACGCUGCCAAUGCCGGUCCCAAGCCCGGAUAAAAGUGGAGGGCGCGG, with 0.82; and CCGCCUAACUCUGCCAGUGCCGGUCCCAAGCCCGGAUAAAAGUGGAGGGGGCGG, with 0.07; and CCGCCUAACUCUGCCAUUGCCGGUCCCAAGCCCGGAUAAAAGUGGAGGGGGCGG, with 0.08.
For the variant CCGCCUAACUCUGCCACUGCCGGUCCCAAGCCCGGAUAAAAGUGGAGGGGGCGG, the self-cleavage was 0.04.
Then CCGCCUAACUCUGCUAAUGCCGGUCCCAAGCCCGGAUAAAAGUGGAGGGGGCGG, with 0.04; and CCGCCUAACUCUGCAAAUGCCGGUCCCAAGCCCGGAUAAAAGUGGAGGGGGCGG, with 0.03.
The value for CCGCCUAACUCUGCGAAUGCCGGUCCCAAGCCCGGAUAAAAGUGGAGGGGGCGG was 0.03.
Then CCGCCUAACUCUGCCAAUGCCGGUCCCAAGCCCGGAUAAAUGUGGAGGGGGCGG, with 0.07; and CCGCCUAACUCUGCCAAUGCCGGUCCCAAGCCCGGAUAAAGGUGGAGGGGGCGG, with 0.04.
In the case of CCGCCUAACUCUGCCAAUGCCGGUCCCAAGCCCGGAUAAACGUGGAGGGGGCGG, the self-cleavage was 0.04.
Then CCGCCUGACUCUGCCAAUGCCGGUCCCAAGCCCGGAUAAAAGUGGAGGGGGCGG, with 0.08.
Then CCGCCUUACUCUGCCAAUGCCGGUCCCAAGCCCGGAUAAAAGUGGAGGGGGCGG, with 0.03; and CCGCCUCACUCUGCCAAUGCCGGUCCCAAGCCCGGAUAAAAGUGGAGGGGGCGG, with 0.02.
Then CCGCCUAACUCUGACAAUGCCGGUCCCAAGCCCGGAUAAAAGUGGAGGGGGCGG, with 0.02; and CCGCCUAACUCUGGCAAUGCCGGUCCCAAGCCCGGAUAAAAGUGGAGGGGGCGG, with 0.03; and CCGCCUAACUCUGUCAAUGCCGGUCCCAAGCCCGGAUAAAAGUGGAGGGGGCGG, with 0.04.
On to CCGCCUAACGCUGCCAAUGCCGGUCCCAAGCCCGGAUAAAAGUGGAGGGGCCGG, for which the self-cleavage stood at 0.08.
Consider CCGCCUAACGCUGCCAAUGCCGGUCCCAAGCCCGGAUAAAAGUGGAGGGGUCGG, for which the self-cleavage came out at 0.18.
The value for CCGCCUAACGCUGCCAAUGCCGGUCCCAAGCCCGGAUAAAAGUGGAGGGGACGG was 0.28; that for CCGCCUAACUCUGCCAAUGCCGGUCACAAGCCCGGAUAAAAGUGGAGGGGGCGG was 0.01; that for CCGCCUAACUCUGCCAAUGCCGGUCGCAAGCCCGGAUAAAAGUGGAGGGGGCGG was 0.05.
Then CCGCCUAACUCUGCCAAUGCCGGUCUCAAGCCCGGAUAAAAGUGGAGGGGGCGG, with 0.04; and CCGCCUAACUCUGCCAAUGCCGGUCCCAAGGCCGGAUAAAAGUGGAGGGGGCGG, with 0.03.
In the case of CCGCCUAACUCUGCCAAUGCCGGUCCCAAGACCGGAUAAAAGUGGAGGGGGCGG, the self-cleavage turned out to be 0.
Then CCGCCUAACGCUGCCAAUGCCGGUCCCAAGCCCGGAUAAAAGUGGAGUGGGCGG, with 0.06.
